Experimental data gathered from unrelated publications.
Target: Mitogen-activated protein kinase 8 (MAPK8, Homo sapiens, UniProt P45983)

Compound | observed | mode | method | tested at | measurement | value
O=c1[nH]c2ccccc2n1C1CCN(Cc2ccc(-c3[nH]c4cc5ncnc5cc4nc3-c3ccccc3)cc2)CC1 | cell-free assay | – | – | 0.5 µM | remaining signal | 89.6%
Cn1cc(-c2cccc(N3CCc4c(sc5c4CC(C)(C)C5)C3=O)c2CO)cc(Nc2ccncn2)c1=O | enzyme activity | inhibitor | – | 1 µM | inhibition | 1%
N#CC1(c2ccccn2)CCN(Cc2cc(C(=O)O)c(=O)n3ccccc23)CC1 | cell-free assay | – | competition with immobilised ligand | 1 µM | remaining binding | 85%
Nc1ncc(-c2nc(N3CCOCC3)nc(N3CCOCC3)n2)c(C(F)F)n1 | binding | – | competition with immobilised ligand | 10 µM | remaining binding | 86%
C#Cc1n[nH]c2c(-c3cn([C@@H](C)c4ccccc4)c(=O)[nH]c3=O)cc(F)cc12 | enzyme activity | inhibitor | – | 0.1 µM | inhibition | 1.5%
Cn1cncc1[C@](O)(COc1ccc(C#N)cc1-c1ccc(OC(F)(F)F)cc1)c1ccc(C#N)cc1 | cell-free assay | – | competition with immobilised ligand | 1 µM | remaining binding | 100%
Cn1cc(-c2cc(F)cc(N3CCn4c(cc5c4CCCC5)C3=O)c2CO)cc(Nc2ccc(N3CCN(C4COC4)CC3)cn2)c1=O | enzyme activity | inhibitor | – | 0.1 µM | inhibition | -1%
CC(C)(C)c1cc(C=C(C#N)C#N)cc(Br)c1O | enzyme activity | inhibitor | – | 0.5 µM | remaining activity | 90.4%
COc1ncccc1-c1cnn2ccc(N3CCN(C(=O)OC(C)C)CC3)nc12 | binding | – | competition with immobilised ligand | 1 µM | remaining binding | 100%
Cc1nn(C)cc1-c1nc2c(N3CCN(Cc4ccc(Cl)cc4)CC3)c(Cl)cnc2[nH]1 | binding | – | competition with immobilised ligand | 1 µM | remaining binding | 93%
C#Cc1n[nH]c2c(-c3cn(C(C)c4ccccn4)c(=O)[nH]c3=O)cc(F)cc12 (centres unmarked) | enzyme activity | inhibitor | – | 1 µM | inhibition | -4.2%
